Measurements taken from ChEMBL document CHEMBL4130485, “Inhibitors of Yellow Fever Virus replication based on 1,3,5-triphenyl-4,5-dihydropyrazole scaffold: Design, synthesis and antiviral evaluation” (Eur J Med Chem, 2017).

Tests used:
[1] = Cytotoxicity against bovine MDBK cells assessed as decrease in cell viability after 72 hrs by MTT assay; type: cell-based, Bos taurus; conditions: cattle
Procedure, shortened: (§1)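 Uninfected MDBK (6×10^5 cells/mL, 10% horse serum) or BHK (1×10^6 cells/mL, 10% FBS) cells in MEM-Earle with serial compound dilutions at 37 °C, 5% CO2, run in parallel with the antiviral assays. Viability read by MTT after 72 h. CC50 by linear regression; mean of three determinations.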

[2] = test system: Mammalian orthoreovirus 1; test: Antiviral activity against Reovirus 1 infected in golden hamster BHK21 cells assessed as protection against virus-induced cytopathic effect after 3 to 4 days by MTT assay; type: functional, organism-based; conditions: Mammalian orthoreovirus 1, BHK-21
Procedure, shortened: (§2)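 BHK-21 cells (MDBK for BVDV) seeded at 5×10^4 (BHK) or 3×10^4 (MDBK) cells/well and grown overnight to confluence. Infected at m.o.i. 0.01 in maintenance MEM-Earle with 0.5% inactivated FBS. Serial compound dilutions added 2 h later (final 100, 20, 4, 0.8 µM; DMSO ≤0.1%). Viability read by MTT after 3–4 days at 37 °C. EC50 obtained by linear regression against untreated controls; mean of three determinations.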

Yellow fever virus [3] = test: Antiviral activity against Yellow fever virus 17D vaccine (Stamaril Pasteur J07B01) infected in golden hamster BHK21 cells assessed as protection against virus-induced cytopathic effect after 3 to 4 days by MTT assay; type: functional, organism-based; conditions: BHK-21; procedure, shortened: as §2
dengue virus type 2 = test: Antiviral activity against Dengue virus type 2 clinical isolate infected in golden hamster BHK21 cells assessed as protection against virus-induced cytopathic effect after 3 to 4 days by MTT assay; type: functional, organism-based; conditions: BHK-21; procedure, shortened: as §2
[4] = Cytotoxicity against African green monkey Vero 76 cells assessed as decrease in cell viability after 48 to 96 hrs by MTT assay; type: cell-based; conditions: chlorocebus sabaeus
Procedure, shortened: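 Vero 76 cells seeded at 5×10^5 cells/mL in D-MEM with 10% FBS and incubated with serial compound dilutions at 37 °C, 5% CO2. Viability read by MTT after 48–96 h. CC50 by linear regression versus untreated controls.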

[5] = Cytotoxicity against golden hamster BHK21 cells assessed as decrease in cell viability after 72 hrs by MTT assay; type: cell-based, Mesocricetus auratus, BHK-21; procedure, shortened: as §1
Human alphaherpesvirus 1 = test: Antiviral activity against Human herpesvirus 1 KOS ATCC VR 1493 infected in African green monkey Vero 76 cells assessed as protection against virus-induced cytopathic effect after 3 days by crystal violet staining-based plaque reduction assay; type: functional, organism-based; conditions: Human alphaherpesvirus 1, KOS, Vero 76, 72 h
[6] = Selectivity index, ratio of CC50 for bovine MDBK cells to EC50 for Bovine viral diarrhea virus NADL ATCC VR 534; type: toxicity; conditions: cattle, read-out: Ratio CC50/EC50
Procedure, shortened: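 Selectivity index calculated as MDBK CC50 divided by BVDV EC50, both by MTT.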

West Nile virus = test: Antiviral activity against West Nile virus clinical isolate infected in golden hamster BHK21 cells assessed as protection against virus-induced cytopathic effect after 3 to 4 days by MTT assay; type: functional, organism-based; conditions: BHK-21; procedure, shortened: as §2
[7] = Antiviral activity against Human enterovirus B Faulkner ATCC VR 185 infected in African green monkey Vero 76 cells assessed as protection against virus-induced cytopathic effect after 3 days by crystal violet staining-based plaque reduction assay; type: functional, cell-based; conditions: Faulkner ATCC VR 185, Vero 76, 72 h
[8] = Cytotoxicity against human MT4 cells assessed as decrease in cell viability after 96 hrs by MTT assay; type: cell-based
Procedure, shortened: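 Exponentially growing MT-4 cells seeded at 1×10^5 cells/mL in RPMI-1640 with 10% FBS and incubated with serial compound dilutions at 37 °C, 5% CO2. Viability read by MTT after 96 h. CC50 by linear regression versus untreated controls.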

[9] = test system: Bovine viral diarrhea virus 1; test: Antiviral activity against Bovine viral diarrhea virus NADL ATCC VR 534 infected in bovine MDBK cells assessed as protection against virus-induced cytopathic effect after 3 to 4 days by MTT assay; type: functional, organism-based, Bovine viral diarrhea virus 1-NADL; conditions: Bovine viral diarrhea virus isolates and strains, ATCC VR 534, MDBK; procedure, shortened: as §2
Enterovirus C = test: Antiviral activity against Enterovirus C Sabin […] infected in African green monkey Vero 76 cells assessed as protection against virus-induced cytopathic effect after 2 days by crystal violet staining-based plaque reduction assay; type: functional, organism-based; conditions: Vero 76, 48 h
[10] = test system: Human immunodeficiency virus 1; test: Antiviral activity against HIV1 3B infected in human MT4 cells assessed as protection against virus-induced cytopathic effect after 4 days by MTT assay; type: functional, organism-based; conditions: Human immunodeficiency virus 1, 3B, MT4, 96 h
Procedure, shortened: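 MT-4 cells (1×10^4/well) in RPMI with serial compound dilutions, infected with 100 CCID50 HIV-1 (m.o.i. 0.01). Viability read by MTT after 4 days at 37 °C. EC50 for 50% protection from cytopathicity obtained by linear regression versus untreated controls; mean of three determinations.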

Human orthopneumovirus = test: Antiviral activity against Human respiratory syncytial virus A2 ATCC VR 1540 infected in African green monkey Vero 76 cells assessed as protection against virus-induced cytopathic effect after 5 days by crystal violet staining-based plaque reduction assay; type: functional, organism-based; conditions: ATCC VR 1540, Vero 76, 120 h
Yellow fever virus [11] = test: Potency index, ratio of azauridine EC50 to compound EC50 for Yellow fever virus 17D vaccine (Stamaril Pasteur J07B01); type: functional
Vaccinia virus = test: Antiviral activity against Vaccinia virus Lister ATCC VR 1549 infected in African green monkey Vero 76 cells assessed as protection against virus-induced cytopathic effect after 3 days by crystal violet staining-based plaque reduction assay; type: functional, organism-based; conditions: Orthopoxvirus vaccinia, ATCC VR 1549, Vero 76, 72 h
[12] = Selectivity index, ratio of CC50 for golden hamster BHK21 cells to EC50 for Yellow fever virus 17D; type: toxicity; conditions: read-out: Ratio CC50/EC50
Procedure, shortened: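 Selectivity index calculated as BHK-21 CC50 divided by YFV EC50, both from MTT assays.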

[13] = test system: Vesicular stomatitis Indiana virus; test: Antiviral activity against Vesicular stomatitis virus Indiana ATCC VR 158 infected in African green monkey Vero 76 cells assessed as protection against virus-induced cytopathic effect after 2 days by crystal violet staining-based plaque reduction assay; type: functional, organism-based; conditions: ATCC VR 158, Vero 76, 48 h
[14] = Selectivity index, ratio of CC50 for African green monkey Vero 76 cells to EC50 for Human coxsackievirus B5 Faulkner; type: toxicity; conditions: read-out: Ratio CC50/EC50
Procedure, shortened: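 Selectivity index calculated as Vero 76 CC50 (MTT) divided by CVB-5 plaque-reduction EC50.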

Compound | CC50 at 72 h [1] [µM] | EC50 [2] [µM] | EC50 (Yellow fever virus [3]) [µM] | EC50 (dengue virus type 2) [µM] | CC50 [4] [µM] | CC50 at 72 h [5] [µM] | EC50 (Human alphaherpesvirus 1) [µM] | selectivity ratio [6] | EC50 (West Nile virus) [µM] | EC50 [7] [µM] | CC50 at 96 h [8] [µM] | EC50 [9] [µM] | EC50 (Enterovirus C) [µM] | EC50 [10] [µM] | EC50 (Human orthopneumovirus) [µM] | Ratio EC50 (Yellow fever virus [11]) | EC50 (Vaccinia virus) [µM] | selectivity ratio [12] | EC50 [13] [µM] | selectivity ratio [14]
NS(=O)(=O)c1ccc(N2N=C(c3ccc(OCc4ccccc4)cc3)CC2c2ccccc2Cl)cc1 (centres undefined) | 52 | > 12 | 1.9 | > 12 | 92 | 12 | > 92 | 6.9 | > 12 | > 92 | 26 | 7.5 | > 92 | > 26 | > 92 | 10 | > 92 | 6.3 | > 92 | –
Cc1cccc(C2CC(c3ccc(OCc4ccccc4)cc3)=NN2c2ccc(S(N)(=O)=O)cc2)c1 (centres undefined) | 56 | > 8 | 1.8 | > 9 | 100 | 8 to 9 | > 100 | 4.5 | > 9 | 8 | 44 | 12.5 | > 100 | > 44 | > 100 | 10 | > 100 | 5 | > 100 | 12.5
NS(=O)(=O)c1ccc(N2N=C(c3ccc(Oc4ccccc4)cc3)CC2c2ccc(F)cc2)cc1 (centres undefined) | 6 | > 8 | 1.8 | > 9 | 25 | 8 to 9 | > 25 | – | > 9 | 6 | 33 | > 6 | > 25 | > 33 | > 25 | 10 | > 25 | 5 | > 25 | 4.2
Cc1cc(CCCOc2c(C)cc(-c3noc(C(F)(F)F)n3)cc2C)on1 [PLECONARIL] | – | – | – | – | 83 | – | – | – | – | 0.005 | – | – | 2.7 | – | – | – | – | – | – | 16000
NS(=O)(=O)c1ccc(N2N=C(c3ccc(Oc4ccccc4)cc3)CC2c2ccccc2F)cc1 (centres undefined) | 36 | > 32 | 1.9 | > 34 | 96 | 32 to 34 | > 96 | – | > 34 | 7 | 36 | > 36 | > 96 | > 36 | > 96 | 10 | > 96 | 17.9 | > 96 | 13.7
NS(=O)(=O)c1ccc(N2N=C(c3ccc(OCc4ccccc4)cc3)CC2c2ccc(F)cc2)cc1 (centres undefined) | > 100 | > 69 | 1.9 | > 60 | 90 | 60 to 69 | > 90 | – | > 60 | > 90 | > 100 | > 100 | > 90 | > 100 | > 90 | 10 | > 90 | 31.6 | > 90 | –
